# Key:
# Candida albicans [1] = test: Fungicidal activity against Candida albicans SP3902 after 96 hrs; format: functional; conditions: SP3902, 96 h, read-out: MFC99.9
# Outline: (§1)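 After the 48 h, 28 °C broth microdilution in MOPS-buffered RPMI 1640 (inoculum (0.5−1) × 10^3 CFU/mL), 50 μL from each well was plated on YM agar for a further 48 h at 28 °C. MFC is the lowest concentration killing at least 99.9% of cells. Triplicate, three biological replicates.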
# Candida albicans [2] = test: Antifungal activity against Candida albicans cgmcc 2.2086 in presence of KCl by broth dilution method; format: functional
# Candida albicans [3] = test: Antifungal activity against Candida albicans cgmcc 2.2086 in presence of CaCl2 by broth dilution method; format: functional
# Staphylococcus aureus [4] = test: Bactericidal activity against Staphylococcus aureus ATCC 25923; format: functional; conditions: read-out: MBC99.9
# Outline: (§2)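 Wells from the 24 h, 37 °C MHB microdilution plates (bacteria at a final (0.5−1) × 10^5 CFU/mL; peptide diluted in 0.2% BSA) were plated on agar and incubated overnight. MBC is the lowest concentration killing >99.9% of cells. Each test was reproduced at least 3 times.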
# [5] = Cytotoxicity against HEK293T cells assessed as cell viability at 2 to 64 uM after 24 hrs by MTT assay relative to control; format: cell-based, HEK-293T; conditions: human, read-out: Activity
# Outline: (§3)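 MTT viability assay. RAW264.7 or HEK293T cells at (1.0−2.0) × 10^5 per well were exposed to a peptide concentration series for 24 h at 37 °C in 5% CO2. MTT was then added at 0.5 mg/mL final for 4 h; formazan was dissolved in DMSO and read at 570 nm. Results average three independent trials.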
# Candida parapsilosis = test: Antifungal activity against Candida parapsilosis cgmcc 2.3989 after 48 hrs by broth microdilution method; format: functional; conditions: Lodderomyces parapsilosis, cgmcc 2.3989, 48 h
# Outline: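 Modified CLSI M27-A2 broth microdilution. Yeast were suspended in MOPS-buffered RPMI 1640 at a final (0.5−1) × 10^3 CFU/mL and mixed 1:1 with peptide serially diluted in 0.2% BSA. Plates were incubated 48 h at 28 °C and read at A492. MIC is the lowest concentration giving 95% inhibition. Run in triplicate with three biological replicates.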
# Escherichia coli [6] = test: Antibacterial activity against Escherichia coli ATCC 25922 after 18 hrs in presence of NaCl by broth dilution method; format: functional; conditions: ATCC 25922, 18 h
# Erythrocyte = test: Hemolytic activity in human RBC after 1 hr; format: ADME, cell-based
# Outline: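 Fresh human erythrocytes, diluted 10-fold in PBS pH 7.4, were mixed with equal volumes of peptide and held 1 h at 37 °C. After centrifugation at 1000g, supernatant hemoglobin was read at 576 nm. PBS set 0% and 0.1% Triton X-100 set 100% lysis. MHC is the concentration causing 10% hemolysis. At least three experiments were run, each in technical triplicate.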
# Candida albicans [7] = test: Antifungal activity against fluconazole-resistant Candida albicans 17546 after 48 hrs by broth microdilution method; format: functional; conditions: Candida albicans, 17546, 48 h
# Outline: (§4)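 Modified CLSI M27-A2 broth microdilution. Yeast at (0.5−1) × 10^3 CFU/mL in MOPS-buffered RPMI 1640 was mixed 1:1 with peptide serially diluted in 0.2% BSA and incubated 48 h at 28 °C. Absorbance was read at 492 nm; MIC is the lowest concentration inhibiting 95% of growth. Triplicate, three biological replicates.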
# Candida albicans [8] = test: Antifungal activity against Candida albicans SP3931 after 48 hrs by broth microdilution method; format: functional; conditions: SP3931, 48 h; outline: as §4
# Candida albicans [9] = test: Antifungal activity against Candida albicans cgmcc 2.2086 in presence of NH4Cl by broth dilution method; format: functional
# [10] = Cytotoxicity against mouse RAW264.7 cells assessed as cell viability at 2 to 64 uM after 24 hrs by MTT assay relative to control; format: cell-based; conditions: read-out: Activity; outline: as §3
# Candida albicans [11] = test: Fungicidal activity against fluconazole-resistant Candida albicans 56452 after 96 hrs; format: functional; conditions: Candida albicans, 56452, 96 h; read-out: MFC99.9; outline: as §1
# Salmonella typhimurium = test: Bactericidal activity against Salmonella typhimurium ATCC 14028; format: functional, Salmonella enterica subsp. enterica serovar Typhimurium; conditions: Salmonella enterica, read-out: MBC99.9; outline: as §2
# Pichia kudriavzevii = test: Fungicidal activity against Candida krusei cgmcc 2.1857 after 96 hrs; format: functional; conditions: cgmcc 2.1857, 96 h, read-out: MFC99.9
# Outline: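 Wells from the 48 h, 28 °C RPMI 1640/MOPS microdilution plates were plated on YM agar and incubated a further 48 h at 28 °C. MFC is the lowest concentration killing at least 99.9% of cells. Run in triplicate with three biological replicates.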
# [12] = Antibacterial activity against Salmonella pullorum ATCC 7913 after 24 hrs; format: functional, Salmonella enterica subsp. enterica serovar Pullorum; conditions: Salmonella enterica, ATCC 7913, 24 h
# Outline: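 Broth microdilution. Mid-log bacteria in MHB at a final (0.5−1) × 10^5 CFU/mL were mixed with equal volumes of peptide serially diluted in 0.2% BSA. Plates were incubated 24 h at 37 °C and read at A492. MIC is the lowest concentration inhibiting 95% of growth. Each test was repeated at least 3 times.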
# Escherichia coli [13] = test: Antibacterial activity against Escherichia coli ATCC 25922 after 18 hrs in presence of CaCl2 by broth dilution method; format: functional; conditions: ATCC 25922, 18 h
# Escherichia coli [14] = test: Antibacterial activity against Escherichia coli ATCC 25922 after 18 hrs in presence of ZnCl2 by broth dilution method; format: functional; conditions: ATCC 25922, 18 h
# Escherichia coli [15] = test: Antibacterial activity against Escherichia coli ATCC 25922 after 18 hrs in presence of MgCl2 by broth dilution method; format: functional; conditions: ATCC 25922, 18 h
# Staphylococcus aureus [16] = test: Bactericidal activity against methicillin-resistant Staphylococcus aureus ATCC 4330; format: functional; conditions: read-out: MBC99.9
# Outline: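 Bacteria at (0.5−1) × 10^5 CFU/mL in MHB were exposed to serially diluted peptide (0.2% BSA) for 24 h at 37 °C, then 50 μL aliquots were plated on agar overnight. MBC is the lowest concentration killing >99.9% of cells. At least 3 repeats.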
# Candida albicans [17] = test: Fungicidal activity against Candida albicans SP3903 after 96 hrs; format: functional; conditions: SP3903, 96 h, read-out: MFC99.9; outline: as §1
# Candida albicans [18] = test: Fungicidal activity against Candida albicans 14936 after 96 hrs; format: functional; conditions: Candida albicans, 14936, 96 h; read-out: MFC99.9; outline: as §1
# Candida albicans [19] = test: Fungicidal activity against fluconazole-resistant Candida albicans 56214 after 96 hrs; format: functional; conditions: Candida albicans, 56214, 96 h; read-out: MFC99.9; outline: as §1
# Candida albicans [20] = test: Antifungal activity against Candida albicans isolated from alveolar fluid after 48 hrs by broth microdilution method; format: functional; outline: as §4
# Escherichia coli [21] = test: Antibacterial activity against Escherichia coli ATCC 25922 after 18 hrs in presence of NH4Cl by broth dilution method; format: functional; conditions: ATCC 25922, 18 h
# Staphylococcus aureus [22] = test: Antibacterial activity against methicillin-resistant Staphylococcus aureus ATCC 4330 after 24 hrs; format: functional; conditions: ATCC 4330, 24 h
# Outline: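 Modified NCCLS broth microdilution. Mid-log bacteria at (0.5−1) × 10^5 CFU/mL in MHB were mixed 1:1 with peptide serially diluted in 0.2% BSA and incubated 24 h at 37 °C. Absorbance was read at 492 nm; MIC is the lowest concentration inhibiting 95% of growth. At least 3 repeats.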
# Candida albicans [23] = test: Fungicidal activity against Candida albicans SP3931 after 96 hrs; format: functional; conditions: SP3931, 96 h, read-out: MFC99.9; outline: as §1
Substance,MFC (Candida albicans [1]) [µM],MIC (Candida albicans [2]) [µM],MIC (Candida albicans [3]) [µM],MBC (Staphylococcus aureus [4]) [µM],"viability at 24 h, up to 64 µM [5] [%]",MIC95 (Candida parapsilosis) [µM],MIC (Escherichia coli [6]) [µM],HC10 (Erythrocyte) [µM],MIC95 (Candida albicans [7]) [µM],MIC95 (Candida albicans [8]) [µM],MIC (Candida albicans [9]) [µM],"viability at 24 h, up to 64 µM [10] [%]",MFC (Candida albicans [11]) [µM],MBC (Salmonella typhimurium) [µM],MFC (Pichia kudriavzevii) [µM],MIC95 [12] [µM],MIC (Escherichia coli [13]) [µM],MIC (Escherichia coli [14]) [µM],MIC (Escherichia coli [15]) [µM],MBC (Staphylococcus aureus [16]) [µM],further results
H-RRIRIIIRIRR-NH2,2,2,4,8,> 85,4,4,> 128,2,2,2,> 85,1,4,2,2,8,4,2,4,MFC (Candida albicans [17]): 1 µM; MFC (Candida albicans [18]): 2 µM; MFC (Candida albicans [19]): 2 µM; MIC95 (Candida albicans [20]): 2 µM; MIC (Escherichia coli [21]): 4 µM; MIC95 (Staphylococcus aureus [22]): 4 µM; MFC (Candida albicans [23]): 4 µM
H-RLLRRLRRLLR-NH2,8,16,8,16,70 to 80,8,4,> 128,8,8,4,70 to 80,8,16,8,8,8,8,2,16,MFC (Candida albicans [17]): 4 µM; MFC (Candida albicans [18]): 8 µM; MFC (Candida albicans [19]): 16 µM; MIC95 (Candida albicans [20]): 8 µM; MIC (Escherichia coli [21]): 4 µM; MIC95 (Staphylococcus aureus [22]): 8 µM; MFC (Candida albicans [23]): 8 µM
H-RRWRWWWRWRR-NH2,4,8,8,8,70 to 80,8,4,> 128,4,4,4,70 to 80,4,8,2,2,8,4,2,8,MFC (Candida albicans [17]): 4 µM; MFC (Candida albicans [18]): 8 µM; MFC (Candida albicans [19]): 8 µM; MIC95 (Candida albicans [20]): 4 µM; MIC (Escherichia coli [21]): 4 µM; MIC95 (Staphylococcus aureus [22]): 4 µM; MFC (Candida albicans [23]): 8 µM
H-IIRRIRRII-NH2,> 64,64,64,> 64,70 to 80,> 64,32,> 128,> 64,> 64,64,70 to 80,64,> 64,16,32,64,32,32,> 64,MFC (Candida albicans [17]): > 64 µM; MFC (Candida albicans [18]): > 64 µM; MFC (Candida albicans [19]): 64 µM; MIC95 (Candida albicans [20]): 64 µM; MIC (Escherichia coli [21]): 32 µM; MIC95 (Staphylococcus aureus [22]): 64 µM; MFC (Candida albicans [23]): > 64 µM
H-RIIRRIRRIIR-NH2,16,64,64,64,70 to 80,> 64,16,> 128,16,16,16,70 to 80,8,32,8,16,32,16,16,16,MFC (Candida albicans [17]): 4 µM; MFC (Candida albicans [18]): 8 µM; MFC (Candida albicans [19]): 16 µM; MIC95 (Candida albicans [20]): 16 µM; MIC (Escherichia coli [21]): 16 µM; MIC95 (Staphylococcus aureus [22]): 16 µM; MFC (Candida albicans [23]): 32 µM
